This is a sample that favours compounds with a hit; in the whole collection about 3.6% have one here.
NR3A LBD binder = modulates the human NR3A ligand-binding domain; NR3A LBD differential scanning fluorimetry, Tm shift; 0% = protein alone, 100% = glycine-bound protein; Tm shift relative to glycine control, % at 25 µM; 340,000 tested, 2.5% active; AID 1259313;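 active means melting temperature shift of at least 10% of the positive control shift, at one fixed dose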
DNA FID counter-1 = counter-screen for HCV NS3 helicase inhibitors: DNA intercalator displacement | DNA fluorescent intercalator displacement, fluorescence | inhibition, % at 7.9 µM | 290,000 tested, 0.17% active | AID 1845;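 further: 0% = vehicle and 100% = reference compound; higher means more ethidium bromide displaced from hairpin DNA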
FGF22 binding = FGF22 (human) thermal shift binding | 340,000 tested, 1.5% active | activity (Tm shift, normalised), % at 9.99 µM | recombinant FGF22 thermal shift, SYPRO orange fluorescence; percent of sucrose octasulfate shift, DMSO zero | Q9HCT0;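 active means mean Tm shift, scaled 0 neutral to 100 positive control, at about 1.3% or above, every replicate too, limit read from the data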
Target sequence (Q9HCT0 whole entry, looked up): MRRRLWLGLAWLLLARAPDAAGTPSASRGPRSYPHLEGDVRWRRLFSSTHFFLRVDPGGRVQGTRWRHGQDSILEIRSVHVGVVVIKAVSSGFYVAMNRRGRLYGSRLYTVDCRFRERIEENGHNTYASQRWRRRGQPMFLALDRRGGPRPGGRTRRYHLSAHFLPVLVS
ZTA counter = ZTA (EBV) inhibition in EBNA-1 counter-screen; ZTA-DNA binding, fluorescence polarization; inhibition, % at 11 µM; 320,000 tested, 0.15% active; P03206; in the data active means inhibition above about 33%
Target sequence (P03206 whole entry, looked up): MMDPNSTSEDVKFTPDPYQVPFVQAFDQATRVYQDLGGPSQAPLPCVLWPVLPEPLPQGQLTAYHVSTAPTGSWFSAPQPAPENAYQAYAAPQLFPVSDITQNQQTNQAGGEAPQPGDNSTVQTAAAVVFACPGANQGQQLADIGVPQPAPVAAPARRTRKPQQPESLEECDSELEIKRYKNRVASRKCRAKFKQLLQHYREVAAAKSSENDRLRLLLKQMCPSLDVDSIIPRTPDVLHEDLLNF
NS3 helicase inh = blocks Hepatitis C virus NS3 helicase unwinding | NS3 helicase DNA unwinding, Cy5 molecular beacon fluorescence | inhibition, % at 10.9 µM | 290,000 tested, 0.56% active;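 active means inhibition above the mean of all tested compounds plus 3 SD, set per campaign, cut at about 35% in these data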;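 further: 0% = DMSO wells and 100% = thioflavine S control wells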
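Assay system – hepatitis C virus NS3 helicase domain fragment enzyme · Buffer or medium – MOPS pH 6.5, MgCl2, DTT, Tween20, BSA · Reagent – Cy5/quencher beacon DNA duplex and ATP to start · Compound – single 10.9 µM dose · Timing – 1 h at 25 °C · Technique – Cy5 beacon fluorescence read at start and 1 h · Measure – % inhibition of unwinding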
EBNA-1 inh = blocks EBNA-1 binding to DNA; inhibition, % at 14.8 µM; 300,000 tested, 0.34% active; AID 1950; EBNA-1 DNA binding, fluorescence polarization; in the data active means inhibition above about 28%
NS3 helicase cf = confirmation of Hepatitis C virus NS3 helicase inhibitors; shares compounds with NS3 helicase inh; NS3 helicase DNA unwinding, Cy5 molecular beacon fluorescence; inhibition, % at 10.9 µM; 1,600 tested, 31% active; AID 1943;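 active means inhibition above the mean of all tested compounds plus 3 SD, cutoff set per campaign, cut at about 36% in these data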
DNA FID counter-2 = intercalator displacement, NS3 helicase counter-screen | shares compounds with NS3 helicase inh | AID 1945 | 1,600 tested, 4% active | inhibition, % at 7.9 µM | DNA fluorescent intercalator displacement, fluorescence;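 further: 0% = vehicle and 100% = reference compound; higher means more displacement of ethidium bromide from the DNA hairpin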
DNA FID DR = DNA intercalator displacement in dose response. 120 tested, under 10 active. shares compounds with NS3 helicase inh. AID 2172. fluorescent intercalator displacement from DNA, fluorescence. IC50, µM; call rule not given here
The depositor's hits bear a star; · = not tested or not shown; + = active, no number. Unless noted, no stated cut-off is given here; in the data, active means inhibition above about 37%; inactive means the rest.

SMILES	NR3A LBD binder	DNA FID counter-1	FGF22 binding	ZTA counter	NS3 helicase inh	EBNA-1 inh	NS3 helicase cf	DNA FID counter-2	others
O=S(=O)([N-]c1nc2ccccc2nc1-n1cc[n+](Cc2ccccc2)c1)c1ccc(Cl)cc1	-1	-9	0	2	37*	2	-2	-33
N#CC1=C(N)Oc2c(O)cc3ccccc3c2C1c1ccsc1 (configuration not stated)	12*	-17	0	8	38*	1	-10	19
CC(=O)N(C)C[C@@H]1Oc2cc(C#Cc3ccncc3)ccc2S(=O)(=O)N([C@H](C)CO)C[C@@H]1C	·	·	0	·	·	·	·	·
Cc1cc(C(=O)Nc2cccc3c2O[C@@H](CN(C)C(=O)Nc2ccc4c(c2)OCO4)[C@@H](C)CN([C@@H](C)CO)C3=O)n(C)n1	·	·	0	·	·	·	·	·
CCOc1ccc(/C=c2\sc3nc(-c4ccco4)nn3c2=O)cc1OCC	0	-37	·	4	38*	4	47*	-27	DNA FID DR=>79
O=C(Cc1ccncc1)NCC[C@H]1CC[C@H](NC(=O)C2CCC2)[C@H](CO)O1	·	·	0	·	·	·	·	·
COc1ccc(CN(C)C[C@H]2Oc3ccc(NC(=O)Nc4ccccc4)cc3CC(=O)N([C@@H](C)CO)C[C@@H]2C)cc1	·	·	0	·	·	·	·	·
Cn1nc(C(F)(F)F)c(-c2cccc(C(F)(F)F)c2)c1NC(=O)c1nccnc1C(=O)O	-1	-27	0	-3	51*	4	7	-8
Cc1noc(NS(=O)(=O)c2ccc(NC(=O)Cc3ccc([N+](=O)[O-])cc3)cc2)c1C	-3	-16	1	-9	42*	0	29	-14
O=C(O)c1ccc(-n2nc(C(F)(F)F)c3c2-c2ccoc2CC3)cc1	3	-22	·	-8	37*	-11	51*	-14
CCOC(=O)c1sc(N2C(=O)C(O)=C(C(=O)c3ccco3)C2c2cccc([N+](=O)[O-])c2)nc1C (configuration not stated)	-2	4	0	4	105*	15	115*	24
Cc1noc(C)c1S(=O)(=O)Nc1ccc2c(c1)C(=O)N([C@H](C)CO)C[C@@H](C)[C@H](CN(C)Cc1ccc(C(=O)O)cc1)OCCCC[C@@H](C)O2	·	·	1	·	·	·	·	·
CC1=NN(c2ccccc2)C(=O)C1C=Nc1ccc(N(C)C)cc1 (configuration not stated)	2	-8	-1	+	44*	82*	-1	1
COc1ccc(S(=O)(=O)N(C)C[C@@H]2OCCCC[C@H](C)Oc3ccc(NS(=O)(=O)c4ccc(F)cc4)cc3C(=O)N([C@@H](C)CO)C[C@H]2C)cc1	·	·	0	·	·	·	·	·
COc1ccc2c3c(n(C)c2c1)[C@@H](CO)N(C(=O)CC1CC1)CC31CCN(C(=O)C2CCCC2)CC1	·	·	0	·	·	·	·	·
COc1ccccc1N1CCN(S(=O)(=O)c2cn(C)c(=O)n(C)c2=O)CC1	0	-2	0	-2	1	3	·	·
Cn1cccc1Cc1nnc(SCC(=O)Nc2cccc(F)c2)n1CCc1ccccc1	-2	-53	0	10	42*	5	-6	-27
O=C(O)CCC(=O)N1N=C(c2c(-c3ccccc3)c3cc(Cl)ccc3[nH]c2=O)CC1c1ccco1 (configuration not stated)	-2	-49	·	-2	41*	-6	48*	-17
COC(=O)c1ccc(N)c(CS(=O)(=O)c2ccc(Cl)cc2)c1	0	-8	0	-12	2	-7	·	·
CCOc1ccccc1N1C(=O)CC(Nc2ccc(N3CCOCC3)cc2)C1=O (configuration not stated)	-7	-33	0	-11	42*	-1	1	-11
N#Cc1ccc(-c2ccco2)nc1SCC(=O)c1ccc(Cl)cc1	-3	-6	·	28	38*	2	12	14
Cc1cc(NC(=O)c2ccc([N+](=O)[O-])cc2Cl)ccc1NC(=O)c1ccco1	-6	2	0	-4	36*	-9	-8	14
O=C(CCCN1C(=O)/C(=C/c2ccco2)SC1=S)Nc1cccc(C(=O)O)c1	-2	6	0	-12	56*	-2	88*	4
COc1ccc2nc(-c3cccc(N)c3)[nH]c2c1	-1	-5	·	9	5	4	·	·
O=C(COC(=O)c1ccccc1SCC(=O)N1CCCC1)Nc1ccccc1	0	-43	·	-4	38*	-11	-11	-17
SMILES	NR3A LBD binder	DNA FID counter-1	FGF22 binding	ZTA counter	NS3 helicase inh	EBNA-1 inh	NS3 helicase cf	DNA FID counter-2	others
CC(CCC(=O)O)C1CCC2C3CCC4C[C@H](O)CCC4(C)C3CC(=O)C12C (some centres not stated)	-5	-54	0	1	40*	4	-21	-13
C[C@@H]1CN([C@H](C)CO)C(=O)c2cc(NC(=O)c3ccncc3)ccc2O[C@@H]1CN(C)Cc1ccncc1	·	·	0	·	·	·	·	·
O=[N+]([O-])c1c(Nc2ccccc2O)cc(Cl)c2nonc12	-6	4	0	·	38*	·	-23	17
Cc1ccccc1-c1n[nH]c(=S)n1/N=C/C=C/c1ccco1	1	-22	0	1	38*	4	-5	7
NC(=O)Cn1c(=O)n(Cc2ccco2)c(=O)c2c3c(sc21)CCCCC3	-12	-15	·	6	39*	6	5	-13
COc1ccc(C2Nc3cccc4cccc(c34)N2)cc1	-8	3	0	-1	6	0	·	·
CCC(=O)N1C[C@H](C)[C@@H](OC)CN(C)C(=O)c2ccc(NC(=O)c3ccc(F)cc3)cc2OC[C@@H]1C	·	·	0	·	·	·	·	·
Cc1ccc(C)c2[nH]c(=O)c(C(c3nnnn3Cc3ccco3)N3CCc4ccccc4C3)cc12 (configuration not stated)	-17	-15	·	-1	39*	0	4	-8
CN(C)C(=O)[C@H]1[C@H](CO)[C@H]2Cn3c(ccc(C4=CCCC4)c3=O)[C@H]2N1Cc1ccc2c(c1)OCO2	·	·	1	·	·	·	·	·
CCCn1c(/C=C/c2ccco2)nc2ccccc21	-1	-35	0	8	52*	-2	1	5
O=C(Nc1ccccc1C(=O)NC(Cc1c[nH]c2ccccc12)C(=O)O)c1ccccc1 (configuration not stated)	-5	-24	0	-15	40*	-1	42*	-36
Cc1ccc(-n2nnnc2SCc2ccc(C(=O)O)cc2)cc1C	3	-32	0	-18	37*	-3	-14	-7
CCCCCCCCn1c(N2CCN(c3cccc(Cl)c3)CC2)nc2c1c(=O)[nH]c(=O)n2C	0	0	·	2	3	3	·	·

Bioassay records (PubChem BioAssay)
